Screening data from PubChem.
Sampled rows, rich in hits. Any-hit rate of the full collection: about 2%.
CXCR6 block: CXCR6 receptor inhibitors, primary screen, cell-based, beta-arrestin, luminescence, CHO-K1 PathHunter, 1536-well. hit rate 0.36% among 360,000. C-X-C chemokine receptor type 6 (Homo sapiens), O00574. inhibition, % at 20 µM; in the data active = inhibition above about 34%, passing the limit was not always enough;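 also: antagonist mode with CXCL16 agonist at 10 nM final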
Target sequence (O00574 whole entry, looked up): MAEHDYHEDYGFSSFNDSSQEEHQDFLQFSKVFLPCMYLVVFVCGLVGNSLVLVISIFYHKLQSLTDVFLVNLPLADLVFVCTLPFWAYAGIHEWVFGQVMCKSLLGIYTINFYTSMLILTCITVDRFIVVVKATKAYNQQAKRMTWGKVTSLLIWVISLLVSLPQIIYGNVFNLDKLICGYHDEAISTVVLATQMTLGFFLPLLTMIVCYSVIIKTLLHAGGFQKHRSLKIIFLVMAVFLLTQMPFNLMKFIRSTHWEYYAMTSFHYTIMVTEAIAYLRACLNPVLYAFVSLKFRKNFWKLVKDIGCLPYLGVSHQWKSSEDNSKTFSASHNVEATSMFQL
FXN GAA850 act: FXN promoter activators, primary screen, cell-based, luciferase luminescence, HEK293 lucGAA850. hit rate 0.56% among 360,000. HEK293 lucGAA850 FXN promoter luciferase reporter, 24 h; percent of 10 µM SAHA response. AID 540364, 2011. activation, % at 6 µM;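 active = activation above the average of all compounds screened plus 3 SD, cutoff fixed separately per campaign, cut at about 7.5% in these data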
CCR6 antagonist: CCR6 receptor antagonists, primary screen, cell-based, CHO-K1, luminescence, beta-arrestin, uHTS. hit rate 0.49% among 340,000. inhibition, % at 20 µM. CHO-K1 CCR6 PathHunter beta-arrestin, CCL20-stimulated;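 active = compounds whose inhibition of the agonist-driven luminescence signal at 20 µM reaches about 50%, limit read from the data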;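 also: cells stimulated with CCL20 at 14 nM final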
EBI2 block: EBI2 receptor antagonists, beta-arrestin recruitment, primary screen, cell-based, luminescence, 7a,25-OHC stimulation, uHTS; G-protein coupled receptor 183 (Homo sapiens), P32249; 7a,25-OHC stimulated; inhibition, % at 5 µM; hit rate 0.81% among 360,000; AID 651636, 2012; in the data active = inhibition above about 38%;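 also: enzyme fragment complementation signal reports receptor beta-arrestin coupling in cells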
Target sequence (P32249 whole entry, looked up, the tested form may be a part): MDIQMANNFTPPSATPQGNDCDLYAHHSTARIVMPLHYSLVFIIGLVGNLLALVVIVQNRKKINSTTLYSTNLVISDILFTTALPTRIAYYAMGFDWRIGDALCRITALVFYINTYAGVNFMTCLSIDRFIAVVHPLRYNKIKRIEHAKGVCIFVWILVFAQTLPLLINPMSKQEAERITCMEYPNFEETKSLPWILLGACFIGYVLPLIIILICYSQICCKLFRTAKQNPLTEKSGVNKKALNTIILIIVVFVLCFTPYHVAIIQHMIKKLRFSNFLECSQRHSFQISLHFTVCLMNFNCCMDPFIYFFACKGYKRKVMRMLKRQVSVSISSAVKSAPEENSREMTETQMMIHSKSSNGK
APJ antagonist: antagonists of human apelin receptor APJ, primary screen, CHO-K1 cells, beta-arrestin complementation, luminescence. hit rate 0.32% among 330,000. P35414. inhibition, % at 20 µM. AID 2521, 2010;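 active = inhibition above about 40% at 20 µM, limit read from the data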;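 also: cells challenged with 10 nM apelin-13 agonist together with compound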
APJ agonist: agonists of human apelin receptor APJ, primary screen, CHO-K1 cells, PathHunter beta-arrestin, luminescence; P35414; hit rate 0.11% among 330,000; 0% DMSO wells, 100% apelin; activation, % at 20 µM; AID 2520, 2010;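 active = activation more than six SD over the plate average, tested at 20 µM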
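Assay system – PathHunter CHO-K1 APJ (AGTRL-1) beta-arrestin reporter cells · Compound – one dose, 20 µM compound, 1% DMSO · Timing – compound 90 min 25 °C, reagent 1 h · Measured by – luminescence from split beta-galactosidase complementation, Galacton Star/Emerald II substrate · Measure – beta-arrestin recruitment to APJ as agonist activity, luminescent signal · Benchmarks – DMSO vs Apelin-13 10 nM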
APJ ag conf: agonists of human apelin receptor APJ, confirmation, cell-based, single concentration, CHO-K1, beta-arrestin, luminescence; shares compounds with APJ agonist; CHO-K1 APJ PathHunter beta-arrestin; activation, % at 20 µM; hit rate 10% among 310; AID 2764, 2010;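 active = activation above 40%, taking the highest of four retests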
APJ antag conf: APJ antagonists blocking beta-arrestin recruitment, confirmation, cell-based, luminescence, single concentration, uHTS hits; antagonist mode; shares compounds with APJ antagonist; hit rate 66% among 950; AID 2766, 2010; inhibition, % at 20 µM; in the data active = inhibition above about 50%
CXCR6 antag conf: CXCR6 receptor antagonists, confirmation, cell-based, single concentration, beta-arrestin, luminescence | shares compounds with CXCR6 block | CHO-K1 CXCR6 PathHunter beta-arrestin | inhibition, % at 20 µM | hit rate 65% among 700;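 active = mean inhibition over four retests above 40%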;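 also: receptor stimulated with 10 nM CXCL16 agonist; beta-galactosidase fragment complementation upon beta-arrestin recruitment to receptor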
Large screens that a line does not name were inactive (follow-up assays come after a bar, where shown).

CN(C)c1ccc(/C=C/c2ccc3ccccc3[n+]2C)cc1	CXCR6 block 48, CCR6 antagonist 53, APJ antagonist 64 | APJ antag conf 89
COc1ccc(N(CC(=O)NCc2ccc(C)cc2)S(=O)(=O)c2c(C)noc2C)cc1	none
CN1CCN(c2ncnc3c2ncn3[C@H]2CN(Cc3ccc(-c4ccccc4)cc3)C[C@@H](CO)O2)CC1	none (no result: CCR6 antagonist, APJ antagonist, APJ agonist)
COc1ccccc1C(=O)O/N=C(\N)c1ccccc1Cl	none
C(=N\NC1=Nc2cccc3cccc1c23)/c1ccccn1	none (no result: APJ antagonist, APJ agonist)
CCOC(=O)c1c(C)[nH]c(C(=O)C(C)Cl)c1C (centres undefined)	none
COc1ccc(OC)c(CN2C(=O)c3ccccc3C2c2nnnn2Cc2ccccc2)c1 (centres undefined)	none (no result: FXN GAA850 act, CCR6 antagonist, APJ antagonist, APJ agonist)
O=S(=O)(O)c1cc(O)c2c(O)c(N=Nc3cc(Cl)ccc3O)c(S(=O)(=O)O)cc2c1	CCR6 antagonist 60.1, APJ antagonist 40.2 | APJ antag conf 69.9
COc1ccc(OC)c(NC(=O)c2nc(S(=O)(=O)Cc3ccccc3)ncc2Cl)c1	CXCR6 block 59, CCR6 antagonist 84, EBI2 block 85, APJ antagonist 63 | APJ antag conf 96 | CXCR6 antag conf 69
Cc1ccc(NC(=O)C/C(N)=N/OC(=O)Nc2cccc(C)c2)cc1	none
FC(F)(F)c1cnc(NNC(=S)Nc2ccc(Cl)cc2)c(Cl)c1	CXCR6 block 72, CCR6 antagonist 94, APJ antagonist 64 | APJ antag conf 117 | CXCR6 antag conf 84
COC(=O)CSc1[nH]c2ccc(Br)cc2c1[N+](=O)[O-]	CXCR6 block 41, CCR6 antagonist 61, APJ antagonist 41 | APJ antag conf 55 | CXCR6 antag conf 46
O=C(N=C1c2ccccc2CN1c1ccccc1)c1cccc([N+](=O)[O-])c1	none
Cc1c(Nc2cc(Cl)c3nonc3c2[N+](=O)[O-])c(=O)n(-c2ccccc2)n1C	CXCR6 block 88, FXN GAA850 act 13, CCR6 antagonist 91, EBI2 block 61, APJ antagonist 83 | APJ antag conf 115 | CXCR6 antag conf 105
O=C(N/N=C/c1ccc(O)cc1)c1cccc(C(F)(F)F)c1	none
COc1ccc(C)c(-n2c(=O)n(Cc3ccccc3)c(=O)c3[nH]cnc32)c1	CXCR6 block 69, CCR6 antagonist 81, APJ antagonist 69 | APJ antag conf 117 | CXCR6 antag conf 70
Fc1ccc(NC(=S)NNc2ncc(C(F)(F)F)cc2Cl)c(F)c1	CXCR6 block 81, CCR6 antagonist 92, APJ antagonist 72 | APJ antag conf 99 | CXCR6 antag conf 76
Cc1ccc2nc(C)cc(C(=O)OCC(=O)c3ccc(Cl)c([N+](=O)[O-])c3)c2c1	CXCR6 block 59, CCR6 antagonist 102, APJ antagonist 86 | APJ antag conf 126
CCN(CC(=O)N1CCCC1)S(=O)(=O)c1cc(C)ccc1OC	APJ agonist 30.3 | APJ ag conf inactive
O=C1c2ccccc2C(=O)c2c1ccc(C(=O)N1CCCCC1)c2NCCO	none
C=CCSC(=S)Nc1c(C)n(C)n(-c2ccccc2)c1=O	APJ antagonist 47 | APJ antag conf inactive
Cc1noc2ncnc(Oc3cc(Cl)ccc3Cl)c12	none
Cc1ccc(C)c(N(C)S(=O)(=O)c2ccc3c(c2)oc(=O)n3C)c1	none
O=C(O)CNC(=O)/C(=C\c1cccc([N+](=O)[O-])c1)NC(=O)c1ccco1	none
CCOC(=O)C1=C(C)NC2=C(C(=O)CC(c3cccs3)C2)C1c1cccs1 (centres undefined)	CXCR6 block 42, CCR6 antagonist 54, APJ antagonist 41 | APJ antag conf 73 | CXCR6 antag conf 45
O=C(NNC(=O)C12CC3CC(CC(C3)C1)C2)c1cnccn1	none
Cc1cc(C)c2sc(N(CCCN(C)C)C(=O)c3ccc(S(=O)(=O)N4CCc5ccccc5C4)cc3)nc2c1	APJ agonist 66.0 (no result: CCR6 antagonist) | APJ ag conf 44.5
Cc1cc(O)c(C(C)C)cc1N=Cc1ccc([N+](=O)[O-])cc1	none (no result: APJ antagonist, APJ agonist)
Cc1cc(NCCCN2CCOCC2)n2ncc(-c3ccc(Cl)cc3)c2n1	none
O=C(NCCC1=CCCCC1)C(=O)NCC(c1ccco1)N1CCN(c2ccccc2)CC1 (centres undefined)	none
OC1COCOC1C(O)C1OCOCC1O (centres undefined)	none (no result: APJ antagonist, APJ agonist)
COc1ccc(C)cc1S(=O)(=O)N(C)CC(=O)NCc1ccco1	APJ agonist 25 | APJ ag conf inactive
CN(C)CCCN(C(=O)c1ccc(S(=O)(=O)N2CCc3ccccc3C2)cc1)c1nc2ccc(F)cc2s1	APJ agonist 46.8 | APJ ag conf inactive
O=C(NC1CCCC1)C(c1cccnc1)N(C(=O)c1csnn1)c1ccc(F)cc1 (centres undefined)	none
CCOc1ccc(/C=C/[N+](=O)[O-])c2ccccc12	CXCR6 block 60.2, APJ agonist 16.3 (no result: CCR6 antagonist) | APJ ag conf inactive | CXCR6 antag conf 52.0
CCOc1cc2[nH]c(=S)n(CC3CCCN3CC)c(=O)c2cc1OCC (centres undefined)	APJ agonist 17 | APJ ag conf inactive
CCC(=O)Nc1ccc(S(=O)(=O)N2CCCCC2)cc1OC	APJ antagonist 41 | APJ antag conf inactive
O=C(Nc1ccc(Cl)c(Cl)c1)c1ccc(Cl)c(Cl)c1	none
Cc1ccc2nc(-c3ccc4c(c3)OCCO4)cn2c1	none
Cc1cccc2c1N(CCCOc1ccccc1)C(=O)C2=O	APJ antagonist 44.4 | APJ antag conf 75.7
COc1ccc2sc(N(CCCN(C)C)C(=O)c3ccc(S(=O)(=O)N4CCc5ccccc5C4)cc3)nc2c1	APJ agonist 49.7 | APJ ag conf inactive
COc1ccc(S(=O)(=O)Nc2ccc3c(c2)C(=O)N([C@H](C)CO)C[C@H](C)[C@@H](CN(C)S(=O)(=O)c2cn(C)cn2)OCCCC[C@H](C)O3)cc1	none (no result: CCR6 antagonist, APJ antagonist, APJ agonist)
COc1cc(/C=C(\C#N)c2nc(-c3cc4ccccc4oc3=O)cs2)ccc1O	CXCR6 block 49, CCR6 antagonist 60, APJ antagonist 53 | APJ antag conf 76 | CXCR6 antag conf 49
Cc1ccc(NC(=S)NNc2ncc(C(F)(F)F)cc2Cl)c(C)c1	CXCR6 block 65.0, CCR6 antagonist 81.0, APJ antagonist 53.1 | APJ antag conf inactive
CCOC(=O)c1sc(NC(=O)Cn2nnc3sc4c(c3c2=O)CCC(C(C)(C)C)C4)nc1C (centres undefined)	none
COc1ccc(CCNC(=O)c2n[nH]c(=O)c3ccccc23)cc1	APJ antagonist 41 | APJ antag conf inactive
